Test results: ChEMBL document CHEMBL2380254, “Optimization of tocotrienols as antiproliferative and antimigratory leads” (Eur J Med Chem, 2013)

How the values were obtained:
Type in all cases: functional
[1] = Growth inhibition of human Hs 578T cells assessed as cell growth at 10 uM after 48 hrs by sulforhodamine B assay; conditions: read-out: Activity
Summary of the method: (§1)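 NCI-60 single-dose screen at 10 µM: cells in RPMI 1640 with 5% FBS, preincubated 24 h, then exposed 48 h at 37 °C. TCA fixation (16% final for suspension cells), SRB staining, absorbance 515 nm. Percent growth relative to time-zero and untreated control plates; negative values indicate cell kill.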

PC-3 = assay: Growth inhibition of human PC3 cells assessed as cell growth at 10 uM after 48 hrs by sulforhodamine B assay; conditions: PC-3, 48 h, read-out: Activity
Summary of the method: (§2)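 Single-dose NCI-60 screen: adherent cells in RPMI 1640 with 5% FBS were exposed to 10 µM for 48 h at 37 °C after a 24 h preincubation. They were fixed in situ with cold TCA (10% final), stained with 0.4% SRB in 1% acetic acid, solubilized in 10 mM Tris base, and read at 515 nm. Percent growth was taken relative to time-zero and control plates.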

UO-31 = assay: Growth inhibition of human UO31 cells assessed as cell growth at 10 uM after 48 hrs by sulforhodamine B assay; conditions: UO-31, 48 h, read-out: Activity
Summary of the method: (§3)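 Single-dose NCI-60 test at 10 µM. Cells were grown in RPMI 1640 with 5% FBS and 2 mM L-glutamine, preincubated 24 h, with T0 plates TCA-fixed. Exposure was 48 h at 37 °C, 5% CO2. Cells were fixed with cold TCA (final 10%, 4 °C, 60 min), stained with SRB and read at 515 nm. Percent growth was taken relative to T0 and untreated control; negative values denote cell kill.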

SN12C = assay: Growth inhibition of human SN12C cells assessed as cell growth at 10 uM after 48 hrs by sulforhodamine B assay; conditions: read-out: Activity; summary of the method: as §3
LOX IMVI = assay: Growth inhibition of human LOXIMVI cells assessed as cell growth at 10 uM after 48 hrs by sulforhodamine B assay; conditions: read-out: Activity; summary of the method: as §1
SF-539 = assay: Growth inhibition of human SF539 cells assessed as cell growth at 10 uM after 48 hrs by sulforhodamine B assay; conditions: SF-539, 48 h, read-out: Activity; summary of the method: as §2
SF-295 = assay: Growth inhibition of human SF295 cells assessed as cell growth at 10 uM after 48 hrs by sulforhodamine B assay; conditions: SF-295, 48 h, read-out: Activity; summary of the method: as §2
KM12 = assay: Growth inhibition of human KM12 cells assessed as cell growth at 10 uM after 48 hrs by sulforhodamine B assay; conditions: KM12, 48 h, read-out: Activity; summary of the method: as §1
NCI-H522 = assay: Growth inhibition of human NCI-H522 cells assessed as cell growth at 10 uM after 48 hrs by sulforhodamine B assay; conditions: NCI-H522, 48 h, read-out: Activity; summary of the method: as §2
NCI-H322M = assay: Growth inhibition of human NCI-H322M cells assessed as cell growth at 10 uM after 48 hrs by sulforhodamine B assay; conditions: read-out: Activity; summary of the method: as §2
NCI-H23 = assay: Growth inhibition of human NCI-H23 cells assessed as cell growth at 10 uM after 48 hrs by sulforhodamine B assay; conditions: NCI-H23, 48 h, read-out: Activity; summary of the method: as §2
MOLT-4 = assay: Growth inhibition of human MOLT4 cells assessed as cell growth at 10 uM after 48 hrs by sulforhodamine B assay; conditions: MOLT-4, 48 h, read-out: Activity
Summary of the method: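 Single 10 µM dose applied to suspension cells in RPMI 1640 with 5% FBS and 2 mM L-glutamine for 48 h at 37 °C. Settled cells were fixed with 80% TCA (16% final), stained with SRB, and read at 515 nm. Percent growth was calculated against time-zero and untreated control optical densities.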

K562 = assay: Growth inhibition of human K562 cells assessed as cell growth at 10 uM after 48 hrs by sulforhodamine B assay; conditions: K562, 48 h, read-out: Activity; summary of the method: as §1

CC(C)=CCC/C(C)=C/CC/C(C)=C/CC[C@]1(C)CCc2c(CNCCc3ccc(O)cc3)c(O)c(C)c(C)c2O1
growth at 10 µM [1]: 133%
growth at 10 µM (PC-3): 79.5%
growth at 10 µM (UO-31): 70.8%
growth at 10 µM (SN12C): 95.1%
growth at 10 µM (LOX IMVI): 63.9%
growth at 10 µM (SF-539): 113%
growth at 10 µM (SF-295): 105%
growth at 10 µM (KM12): 89.6%
growth at 10 µM (NCI-H522): 105%
growth at 10 µM (NCI-H322M): 100%
growth at 10 µM (NCI-H23): 91.5%
growth at 10 µM (MOLT-4): 54.6%
growth at 10 µM (K562): 63%

CC(C)=CCC/C(C)=C/CC/C(C)=C/CC[C@]1(C)CCc2c3c(cc(C)c2O1)OCN(CCCCCCCCCCCCO)C3
growth at 10 µM [1]: 93.2%
growth at 10 µM (PC-3): 58.5%
growth at 10 µM (UO-31): 51.7%
growth at 10 µM (SN12C): 71.8%
growth at 10 µM (LOX IMVI): 67.1%
growth at 10 µM (SF-539): 102%
growth at 10 µM (SF-295): 93.3%
growth at 10 µM (KM12): 61.1%
growth at 10 µM (NCI-H522): 36.7%
growth at 10 µM (NCI-H322M): 86%
growth at 10 µM (NCI-H23): 77.3%
growth at 10 µM (MOLT-4): 48.5%
growth at 10 µM (K562): 47.4%

CC(C)=CCC/C(C)=C/CC/C(C)=C/CC[C@]1(C)CCc2c3c(c(C)c(C)c2O1)OCN(CCCCCCCCCCCCO)C3
growth at 10 µM [1]: 103%
growth at 10 µM (PC-3): 81.3%
growth at 10 µM (UO-31): 77.7%
growth at 10 µM (SN12C): 97.4%
growth at 10 µM (LOX IMVI): 100%
growth at 10 µM (SF-539): 111%
growth at 10 µM (SF-295): 93.5%
growth at 10 µM (KM12): 90.4%
growth at 10 µM (NCI-H522): 69.5%
growth at 10 µM (NCI-H322M): 90.7%
growth at 10 µM (NCI-H23): 104%
growth at 10 µM (MOLT-4): 90.5%
growth at 10 µM (K562): 80.5%

CC(C)=CCC/C(C)=C/CC/C(C)=C/CC[C@]1(C)CCc2c3c(c(C)c(C)c2O1)OCN(CCc1ccc(O)cc1)C3
growth at 10 µM [1]: 91.8%
growth at 10 µM (PC-3): 79.9%
growth at 10 µM (UO-31): 71.9%
growth at 10 µM (SN12C): 85.4%
growth at 10 µM (LOX IMVI): 30.3%
growth at 10 µM (SF-539): 104%
growth at 10 µM (SF-295): 100%
growth at 10 µM (KM12): 65.6%
growth at 10 µM (NCI-H522): 90%
growth at 10 µM (NCI-H322M): 96%
growth at 10 µM (NCI-H23): 88.2%
growth at 10 µM (MOLT-4): 40.4%
growth at 10 µM (K562): 54.9%

CC(C)=CCC/C(C)=C/CC/C(C)=C/CC[C@]1(C)CCc2c3c(cc(C)c2O1)OCN(CCCCCCCCCCO)C3
growth at 10 µM [1]: 99%
growth at 10 µM (PC-3): 88.7%
growth at 10 µM (UO-31): 61.9%
growth at 10 µM (SN12C): 92.7%
growth at 10 µM (LOX IMVI): 87.3%
growth at 10 µM (SF-539): 98.3%
growth at 10 µM (SF-295): 114%
growth at 10 µM (KM12): 87.2%
growth at 10 µM (NCI-H522): 86%
growth at 10 µM (NCI-H322M): 104%
growth at 10 µM (NCI-H23): 90.8%
growth at 10 µM (MOLT-4): 67.6%
growth at 10 µM (K562): 45.4%

COc1ccc(CCNCc2c(O)c(C)c(C)c3c2CC[C@@](C)(CC/C=C(\C)CC/C=C(\C)CCC=C(C)C)O3)cc1OC
growth at 10 µM [1]: 121%
growth at 10 µM (PC-3): 82.7%
growth at 10 µM (UO-31): 69.5%
growth at 10 µM (SN12C): 74%
growth at 10 µM (LOX IMVI): 52.9%
growth at 10 µM (SF-539): 97%
growth at 10 µM (SF-295): 102%
growth at 10 µM (KM12): 60.1%
growth at 10 µM (NCI-H522): 96.2%
growth at 10 µM (NCI-H322M): 95.6%
growth at 10 µM (NCI-H23): 84.9%
growth at 10 µM (MOLT-4): 30.3%
growth at 10 µM (K562): 42%
